# Only some compounds are listed: those with a hit (about 3.2% of all), similar ones and a draw of the others.
# DENV2 CPE rescue: protects cells from dengue virus 2 cytopathic effect; DENV2-infected cells, cytopathic effect rescue, plate reader; CPE inhibition, % at 9.99 µM; hit rate 1.7% among 350,000; AID 651640; in the data active = CPE inhibition above about 20%, passing the limit was not always enough; inconclusive = no clear call, values can overlap the other calls; tested in BHK-21 cells;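 also: 0% = median of neutral control wells and 100% = median of positive control wells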
# Ecoli rRNA inh: inhibitors of bacterial rRNA selective over humanized ribosomes | GFP signal change (wild-type ribosome), % (concentration not given with the values) | E. coli WT GFP vs humanized-ribosome RFP mutants, fluorescence, 24 h; hits give low values; DMSO median 0, no signal -100 | hit rate 1.6% among 350,000;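 active = significant combined selectivity score with lowered wild-type GFP, culture density cut under 30%, mutant RFP and density less affected; inactive = any of these conditions unmet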
# PfHsp90 set2: inhibits growth of yeast expressing Plasmodium falciparum Hsp90; S. cerevisiae expressing PfHsp90, BacTiter-Glo ATP, 48 h; yeast lacking PDR1 and PDR3 efflux regulators; hit rate 0.32% among 310,000; AID 504621; inhibition, % at 9.4 µM;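 active = every replicate shows inhibition above about 80%, whatever the replicate mean, limit read from the data; inconclusive = mean inhibition reaches the set limit but some replicate falls short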;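 also: 0% = DMSO neutral controls and 100% = 20 µM radicicol positive controls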
# Cneo AK release: causes C. neoformans cell lysis; lysis activity, % at 15 µM; adenylate kinase release luminescence, 4 h; normalised: neutral wells 0, clomiphene wells 100; hit rate 0.2% among 360,000;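 active = mean lysis activity across replicates of at least 80%, whatever share of replicates individually reach that level; inactive = mean lysis activity below 80%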
#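 Assay system: Cryptococcus neoformans yeast cells / Dosing: single-point compound dose / Timing: 4 h at 37 °C static, read 1 h later / Measured by: luminescence of released adenylate kinase using an AK detection reagent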
# AF4-AF9 inh: MLL-AF4/AF9 protein interaction inhibition | P42568 | AlphaScreen, biotin-AF4 peptide binding to FLAG-AF9 | inhibition, % at 10 µM | hit rate 0.47% among 350,000;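 active = every replicate reaching a set inhibition limit, whatever the replicate mean, cut at about 25% in these data; inconclusive = mean inhibition reaches that limit but some replicates miss it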;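 also: 0% = plate neutral control median and 100% = total signal loss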
# Target sequence (P42568 whole entry, looked up): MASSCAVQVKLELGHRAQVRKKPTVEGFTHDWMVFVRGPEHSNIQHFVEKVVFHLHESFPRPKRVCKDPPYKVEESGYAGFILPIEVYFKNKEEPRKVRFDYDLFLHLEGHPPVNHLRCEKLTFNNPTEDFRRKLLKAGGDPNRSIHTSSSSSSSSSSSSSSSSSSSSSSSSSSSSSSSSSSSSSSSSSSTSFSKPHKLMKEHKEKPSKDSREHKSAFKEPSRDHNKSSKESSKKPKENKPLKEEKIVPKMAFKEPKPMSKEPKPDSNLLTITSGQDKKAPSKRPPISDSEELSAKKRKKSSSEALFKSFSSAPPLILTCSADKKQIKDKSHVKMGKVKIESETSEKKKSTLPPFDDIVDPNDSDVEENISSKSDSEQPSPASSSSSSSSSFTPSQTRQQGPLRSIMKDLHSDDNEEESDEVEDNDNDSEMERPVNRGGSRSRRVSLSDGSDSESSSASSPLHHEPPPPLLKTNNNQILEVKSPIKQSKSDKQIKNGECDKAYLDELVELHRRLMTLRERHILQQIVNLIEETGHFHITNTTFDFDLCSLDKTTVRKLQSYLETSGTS
# S100A4 MyoIIA: inhibitors of human S100A4 binding to myosin IIA peptide. hit rate 0.14% among 360,000. S100A4/TAMRA-MyoIIA peptide fluorescence polarization. inhibition, % at 10.7 µM. P26447;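 active = mean inhibition of at least 70% across replicates, with every replicate also reaching that level; inconclusive = mean inhibition reaches 70% but some replicates fall short; inactive = mean inhibition below 70%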
# Target sequence (P26447 whole entry, looked up): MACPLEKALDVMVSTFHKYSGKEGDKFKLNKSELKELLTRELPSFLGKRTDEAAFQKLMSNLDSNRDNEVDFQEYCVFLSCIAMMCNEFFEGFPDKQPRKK
#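 Compound dosing: one dose per compound; test system: human S100A4 monomer with TAMRA-labelled myosin IIA peptide; probe or stimulus: TAMRA-labelled myosin IIA heavy-chain peptide probe, 5 nM; medium: HEPES buffer with Ca2+, pH 7.2; schedule: 5 min incubation before reading; benchmarks: neutral control DMSO, positive control TFP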
# AID977621: wild-type E. coli growth inhibition versus H69 humanized strain – H69 mutant RFP, wild-type GFP, cherry-pick, dose response; shares compounds with Ecoli rRNA inh; activity change, negative = inhibition at 50 µM; AID 977621; fluorescence, 24 h; 1,900 tested, under 10 active;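 active = Wild-type ribosome reporter drop at least double the humanized mutant ribosome reporter drop, growth loss under a set limit; inconclusive = no clear call, values can overlap the other calls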;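 also: wild-type GFP and H69 mutant RFP strains grown together 50/50 in each well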
# AID977628: E. coli growth inhibition, wild-type GFP versus h24 humanized RFP strain, dose response, h24 mutant RFP vs wild-type GFP, cherry-pick; shares compounds with Ecoli rRNA inh; E. coli WT GFP strain growth, fluorescence, 24 h; activity change, negative = inhibition at 50 µM; 1,900 tested, under 10 active;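 active = compound lowering the normal-ribosome reporter at least twice as much as the humanized-ribosome reporter, growth loss under a set limit; inconclusive = no clear call, values can overlap the other calls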;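 also: wild-type GFP and h24 humanized RFP strains co-cultured 1 to 1 per well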
# * = called active by the depositor; ? = inconclusive; . = not tested or not shown.
SMILES,DENV2 CPE rescue,Ecoli rRNA inh,PfHsp90 set2,Cneo AK release,AF4-AF9 inh,S100A4 MyoIIA,AID977621,AID977628
Cc1cc(Br)c2nc(-c3ccc(Cl)cc3)c(Cc3cccc(Cl)c3)n2c1,7,-19*,.,.,-1,12,?,?
COc1ccccc1C1CCN(C(=O)c2cccs2)CC1,1,-25*,1,2,-5,-4,2.2,-11
COc1ccc(NC(=O)Nc2ccc3c(c2)CC(=O)N([C@@H](C)CO)C[C@@H](C)[C@H](CN(C)Cc2ccc(Cl)c(Cl)c2)O3)cc1,-2,1,.,0,.,.,.,.
COCCCn1c(C)cc(C(=O)COC(=O)CCc2nc3ccccc3c(=O)[nH]2)c1C,1,-27*,.,.,4,-6,-15,.
c1ccc(-c2cn(C[C@H]3CC[C@@H]([C@@H]4CC[C@H](Cn5cc(-c6ccccn6)nn5)O4)O3)nn2)nc1,-1,14,-19,0,.,-3,.,.
O=C(c1cnc(N2CCN(c3ncccn3)CC2)c2ccccc12)N1CCN(c2ncccn2)CC1,.,.,-2,-1,.,.,.,.
O=C1N[C@@H](Cc2ccccc2)COC(=O)[C@H](Cc2ccc(F)cc2)C/C=C\C[C@H]1CC(=O)N(CCO)Cc1ccccc1,?,-19*,-29,-1,-234,-11,.,?
O=C(COC(=O)CCC(=O)c1ccc(F)cc1)Nc1cccc(S(=O)(=O)N2CCCC2)c1,5,-21*,-19,.,0,-1,-21,-11
Cc1ccc(CSCC(=O)Nc2ccccc2F)cc1,?,-23*,.,1,0,5,-4.5,?
O=C(c1cccc2c1-c1ccccc1C2)N1CCCCC1,-1,-22*,-5,.,.,-2,-11,?
Cc1ccc2c(c1)-n1c(nc3ccc(Cl)cc3c1=O)C(CC(C)C)NC2=O (stereo not drawn),.,11,.,.,-1,6,.,.
COc1cccc(-c2ccc([C@@H]3[C@@H](CO)N4C(=O)CN(C(=O)C5CC5)C[C@H]34)cc2)c1,9,0,.,.,4,-5,.,.
CC(C)NC(=O)N(C)C[C@@H]1Oc2ccc(NC(=O)Nc3ccc(F)cc3)cc2CC(=O)N([C@@H](C)CO)C[C@@H]1C,7,5,.,0,-2,-10,.,.
Cc1ccc(S(=O)(=O)N2C/C=C\CN(S(=O)(=O)c3ccccc3Br)CC2)cc1,14,-16,3,-2,-1,0,.,.
CCOC(=O)c1csc(NC(=O)CC2CCCC2)n1,1,-20*,-38,.,1,4,-20,.
CCn1cc(Cl)c(C(=O)Nc2cccc(C(F)(F)F)c2)n1,4,-23*,.,.,0,-6,-16,.
COc1cccc(NC2=Nc3cccc4cccc2c34)c1,-2,-34*,-10,-6,?,-1,-0.48,.
C[C@H](O)C#Cc1cnc2c(c1)C(=O)N([C@@H](C)CO)C[C@H](C)[C@@H](CN(C)C(=O)CC1CC1)O2,0,5,.,21,0,9,.,.
Cc1cc(C)nc(SCc2cn3c(C)cccc3n2)n1,-1,-19*,.,2,.,2,.,?
O=C(NCc1ccco1)c1ccc2ccccc2n1,7,-14*,-10,.,-1,-1,-15,?
C[C@@H]1CCCCO[C@H](CN(C)C(=O)c2ccccc2)[C@H](C)CN([C@@H](C)CO)C(=O)c2cc(NC(=O)Nc3ccc(F)cc3)ccc2O1,11,.,.,2,-9,-2,.,.
COc1ccc(CN(C)C[C@@H]2Oc3ccc(NC(=O)Cc4ccccc4)cc3CC(=O)N([C@H](C)CO)C[C@@H]2C)cc1,0,-4,.,0,-7,-5,.,.
COc1ccc(C#Cc2ccc([C@H]3[C@@H](CO)N4CCCCN(C(=O)Nc5cccc(F)c5)C[C@H]34)cc2)cc1,.,-48*,.,26,.,.,3.3,-14
CCOC(=O)Cc1csc(SCC(=O)Nc2cc(C)ccc2OC)n1,1,-24*,-15,.,0,1,.,?
CC(=O)Nc1ccc(Nc2nc(C)c([N+](=O)[O-])c(N(C)c3ccccc3)n2)cc1,7,-44*,21,.,12,-13,?,?
SMILES,DENV2 CPE rescue,Ecoli rRNA inh,PfHsp90 set2,Cneo AK release,AF4-AF9 inh,S100A4 MyoIIA,AID977621,AID977628
O=[N+]([O-])c1ccc2nc(-c3ccccc3[N+](=O)[O-])[nH]c2c1,2,-28*,19,.,0,-3,.,-12
O=C(NC1CCCC1)N1CC2(C1)[C@H](c1ccccc1)[C@H](CO)N2S(=O)(=O)Cc1ccccc1,1,-2,.,.,-1,-3,.,.
O=C(CC1CC1)Nc1ccc2c(c1)[C@@H]1C[C@@H](CC(=O)NC3CCCC3)O[C@@H](CO)[C@@H]1O2,-6,-1,.,4,-1,0,.,.
OCCN(Cc1ccccc1)Cc1ccc(F)c(F)c1,-4,-23*,.,.,0,-9,-11,-9.4
Cc1ccc(-c2ccc([C@@H]3[C@H](CO)N4CCCCN(S(=O)(=O)c5ccccc5C)C[C@@H]34)cc2)cc1,-32,-45,.,5,3,2,.,.
C[C@H]1CN([C@@H](C)CO)C(=O)c2cccc(NS(=O)(=O)c3cccs3)c2O[C@@H]1CN(C)CC1CC1,-5,-1,.,-3,0,2,.,.
Cc1ccc(NC(=O)c2cccs2)cc1[N+](=O)[O-],8,-28*,7,.,3,-1,-1.9,.
Cc1ccc(S(=O)(=O)N2CCOCC2)cc1NC(=O)COc1ccc(-c2nnco2)cc1,4,-19*,.,-1,-2,-5,-16,?
COc1ccc(CC(=O)Oc2ccc(C)cc2C)cc1,6,-23*,1,-1,-2,-9,-5.7,-5.9
COc1cccc(NC(=O)N[C@H]2C=C[C@@H](CC(=O)N3CCCCC3)O[C@H]2CO)c1,-13,1,.,-5,-2,-54,.,.
CCCC(=O)Nc1ccc2c(c1)OC[C@@H](C)N(C(=O)c1ccccc1F)C[C@H](C)[C@H](OC)CN(C)C2=O,.,-3,.,.,.,.,.,.
O=c1oc2ccccc2c(Cl)c1CN1CCCCC1,-1,-19,-14,-1,1,-2,.,.
COc1cc(/C=C/c2cccc[n+]2C)ccc1OCC(=O)Nc1ccccc1C,0,9,12,-5,0,-1,.,.
O=C(C[C@@H]1CC[C@H](NC(=O)Nc2cccc(F)c2)[C@@H](CO)O1)NCC1CC1,-1,-2,.,10,-1,4,.,.
C[C@@H]1CN([C@H](C)CO)C(=O)c2cccc(NC(=O)C3CCCCC3)c2O[C@@H]1CN(C)C(=O)Nc1ccc(F)cc1,-8,-4,.,-1,-1,2,.,.

# High-throughput results (PubChem BioAssay)
